This note sets out measurements from ChEMBL document CHEMBL3877273, “Synthesis and evaluation of N-substituted 2-amino-4,5-diarylpyrimidines as selective adenosine A1 receptor antagonists” (Eur J Med Chem, 2017).

As a reminder, the Ki is the dissociation constant of the complex between target and ligand, obtained from inhibition or displacement. The term inhibition denotes the drop in the measured response relative to a control, in per cent. One may read the EC50 as the concentration that produces a half-maximal response. In general, IC50 refers to the concentration that gives 50% inhibition.

Experiment [1] addresses T1, Adenosine receptor A1 (Homo sapiens, UniProt P30542).
T1 sequence (P30542 whole entry): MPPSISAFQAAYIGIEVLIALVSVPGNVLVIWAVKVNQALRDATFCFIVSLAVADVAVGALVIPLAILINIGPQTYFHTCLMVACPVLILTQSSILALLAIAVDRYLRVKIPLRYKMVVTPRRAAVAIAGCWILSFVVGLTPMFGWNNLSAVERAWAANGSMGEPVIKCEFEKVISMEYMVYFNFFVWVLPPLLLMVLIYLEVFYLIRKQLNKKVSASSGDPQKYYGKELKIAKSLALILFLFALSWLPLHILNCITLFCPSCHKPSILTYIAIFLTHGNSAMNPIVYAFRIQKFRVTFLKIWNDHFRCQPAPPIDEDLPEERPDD
Put plainly: Displacement of [3H]DPCPX from recombinant human adenosine A1 receptor expressed in CHO cell membranes after 1 hr by beta scintillation counting method.

The target in experiment [2] is T2, Adenosine receptor A2a (Homo sapiens, UniProt P29274). Put plainly: Displacement of [3H]ZM241385 from recombinant human adenosine A2A receptor expressed in HEK293 cell membranes after 2 hrs by beta scintillation counting method. In outline: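 Membranes from HEK293 cells stably expressing human A2A receptor were used in radioligand competition with [3H]ZM241385. Ki was reported as mean ± SEM, n = 3.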
T2 sequence (P29274 whole entry): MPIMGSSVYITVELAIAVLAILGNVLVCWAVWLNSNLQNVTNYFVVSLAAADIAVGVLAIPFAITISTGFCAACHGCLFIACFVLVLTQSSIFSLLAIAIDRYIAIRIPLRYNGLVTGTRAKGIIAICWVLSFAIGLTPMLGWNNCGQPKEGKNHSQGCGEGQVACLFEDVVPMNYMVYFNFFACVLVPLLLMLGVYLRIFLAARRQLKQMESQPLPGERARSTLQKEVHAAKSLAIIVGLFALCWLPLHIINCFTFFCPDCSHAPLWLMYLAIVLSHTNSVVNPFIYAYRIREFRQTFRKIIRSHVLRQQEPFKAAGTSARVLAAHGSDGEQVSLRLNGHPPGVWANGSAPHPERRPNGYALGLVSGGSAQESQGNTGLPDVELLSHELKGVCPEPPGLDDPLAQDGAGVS

Experiment [3] addresses T2, Adenosine receptor A2a. As to the kind of experiment: Displacement of [3H]ZM241385 from recombinant human adenosine A2A receptor expressed in HEK293 cell membranes at 1 uM after 2 hrs by beta scintillation counting method relative to control. An outline of the steps:
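Single-concentration screen on membranes from HEK293 cells stably expressing human A2A receptor. Test ligand at 1 µM, measured against specific [3H]ZM241385 binding and given as % displacement. Two independent experiments (n = 2), each value reported.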
On the technique in general: In a radioligand displacement assay an active substance lowers the binding of a labelled ligand.

In experiment [4] the target is T3, Adenosine receptor A2b (Homo sapiens) (UniProt P29275).
T3 sequence (whole entry): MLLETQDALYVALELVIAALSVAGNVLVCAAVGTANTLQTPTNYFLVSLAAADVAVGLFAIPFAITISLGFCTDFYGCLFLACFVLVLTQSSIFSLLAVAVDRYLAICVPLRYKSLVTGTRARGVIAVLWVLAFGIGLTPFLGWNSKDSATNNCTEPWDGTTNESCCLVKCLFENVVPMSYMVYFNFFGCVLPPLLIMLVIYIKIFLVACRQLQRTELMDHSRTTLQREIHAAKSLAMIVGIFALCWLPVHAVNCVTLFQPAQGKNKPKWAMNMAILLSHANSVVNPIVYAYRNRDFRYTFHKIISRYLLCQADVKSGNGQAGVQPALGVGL
As to the kind of experiment: Displacement of [3H]PSB603 from recombinant human adenosine A2B receptor expressed in CHO cell membranes at 1 uM after 1 hr by beta scintillation counting method relative to control.

In experiment [5] the target is T4, Adenosine receptor A3 (Homo sapiens) (UniProt P0DMS8).
T4 sequence (whole entry): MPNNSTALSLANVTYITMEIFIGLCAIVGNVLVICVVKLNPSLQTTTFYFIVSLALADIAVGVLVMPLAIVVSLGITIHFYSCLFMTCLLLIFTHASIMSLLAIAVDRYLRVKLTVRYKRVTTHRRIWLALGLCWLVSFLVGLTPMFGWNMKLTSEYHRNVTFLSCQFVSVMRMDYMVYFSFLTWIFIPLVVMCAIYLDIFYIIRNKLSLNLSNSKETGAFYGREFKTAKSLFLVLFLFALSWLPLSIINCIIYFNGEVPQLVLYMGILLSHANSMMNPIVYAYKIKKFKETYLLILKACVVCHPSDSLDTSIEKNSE
Put plainly: Displacement of [3H]PSB11 from recombinant human adenosine A3 receptor expressed in CHO cell membranes at 1 uM after 1 hr by […] method relative to control.

The target in experiment [6] is T1, Adenosine receptor A1. Put plainly: Inverse agonist activity at recombinant human adenosine A1 receptor expressed in CHO cell membranes assessed as […] of [35S]GTPgammaS binding preincubated for 30 mins followed by [35S]GTPgammaS addition measured after 90 mins by beta scintillation counting method. The class given is functional. Background: Binding of GTPγS marks nucleotide exchange on a G protein.

Experiment [7] addresses T5, Adenosine receptor A2b (Homo sapiens, UniProt P29275).
T5 sequence (P29275 whole entry): T3 sequence (whole entry)
Put plainly: Displacement of [3H]PSB603 from recombinant human adenosine A2B receptor expressed in CHO cell membranes after 1 hr by beta scintillation counting method.

Each structure is given as a SMILES string.

Turning to `O[C@H]1CC[C@H](Nc2ncc(-c3ccnc(C4CC4)c3)c(-c3ccccc3)n2)CC1`, the values for the Ki in experiment [1] and in experiment [2] were 1.06 nM and 65 nM, respectively.

As for `Nc1ncc(-c2ccc(O)c(O)c2)c(-c2ccccc2)n1`, the Ki in experiment [1] stood at 12 nM; in experiment [2] it was 4.7 nM.

`OCCCCNc1ncc(-c2cccc(Cl)c2)c(-c2ccccc2)n1`: in experiment [1], the Ki is 130 nM. Besides, the inhibition in experiment [3] amounted to 13%.

As to `OCCNc1ncc(-c2cccc(Cl)c2)c(-c2ccccc2)n1`, the Ki in experiment [1] stood at 180 nM.

For the compound `Oc1ccc(-c2cnc(N[C@H]3CC[C@H](O)CC3)nc2-c2ccccc2)cc1Cl`, the Ki in experiment [2] was 7.2 nM.

`O[C@H]1CC[C@H](Nc2ncc(-c3ccc4ccccc4c3)c(-c3ccccc3)n2)CC1`: the inhibition in experiment [4] was determined as 48%; in experiment [5], 9%. In experiment [6], the EC50 came out at 166 nM. In experiment [7], the IC50 was 1000 nM.

Consider `Nc1ncc(-c2ccc(F)cc2)c(-c2ccccc2)n1`, for which the Ki in experiment [1] turned out to be 160 nM.

Consider `Nc1ncc(-c2ccc3ccccc3c2)c(-c2ccccc2)n1`, for which the Ki came out at 18 nM in experiment [1] and 129 nM in experiment [2].

`COc1cccc(-c2cnc(N)nc2-c2ccccc2)c1`: the figures for the Ki in experiment [1] and in experiment [2] were 54 nM and 154 nM, respectively.

`OCCCNc1ncc(-c2cccc(Cl)c2)c(-c2ccccc2)n1`: in experiment [1], the Ki came out at 59 nM. In addition, the inhibition in experiment [3] was found to be 9.5%.

With `Nc1ncc(-c2cccc(O)c2)c(-c2ccccc2)n1`, the Ki in experiment [1] was 144 nM.

Consider `Nc1ncc(-c2ccc(O)cc2)c(-c2ccccc2)n1`, for which the Ki in experiment [1] turned out to be 1.4 nM; in experiment [2] it was 1.3 nM.

With `COc1ccc(-c2cnc(N)nc2-c2ccccc2)cc1OC`, in experiment [1], the Ki turned out to be 104 nM.

As for `Cc1cccc(-c2cnc(N)nc2-c2ccccc2)c1`, the Ki in experiment [1] worked out at 205 nM.

In the case of `Nc1ncc(-c2cccc(C(F)(F)F)c2)c(-c2ccccc2)n1`, the Ki worked out at 14 nM in experiment [1] and 98 nM in experiment [2].

In the case of `Nc1ncc(-c2cccc(Cl)c2)c(-c2ccccc2)n1`, the Ki in experiment [1] amounted to 55 nM; in experiment [2], 120 nM.

With `COc1ccc(-c2cnc(N)nc2-c2ccccc2)cc1Cl`, the Ki in experiment [1] was 30 to 95 nM; in experiment [2], 251 nM.

Consider `Nc1ncc(-c2ccnc(C3CC3)c2)c(-c2ccccc2)n1`, for which the Ki in experiment [1] was 1.76 nM; in experiment [2] it was 36 nM.

Consider `Nc1ncc(-c2ccc(Cl)c(Cl)c2)c(-c2ccccc2)n1`, for which, in experiment [1], the Ki came to 38 nM. Moreover, the inhibition in experiment [3] amounted to 41%.

As to `O[C@H]1CC[C@H](Nc2ncc(-c3cccc(Cl)c3)c(-c3ccccc3)n2)CC1`, the figures for the inhibition in experiment [4], in experiment [5] and in experiment [3] were 27%, 3% and 1.4%, respectively. Besides, the Ki in experiment [1] was found to be 30 nM. In addition, the EC50 in experiment [6] is 278 nM.

Regarding `Nc1ncc(-c2ccncc2)c(-c2ccccc2)n1`, the figures for the Ki in experiment [1] and in experiment [2] were 17 nM and 108 nM, respectively.

On to `CCCC(=O)Nc1ncc(-c2cccc(Cl)c2)c(-c2ccccc2)n1`, for which the Ki in experiment [1] was 106 nM.

In the case of `Clc1cccc(-c2cnc(NC3CCCC3)nc2-c2ccccc2)c1`, the Ki in experiment [1] was 94 nM. Besides, in experiment [3], the inhibition was 23%.

With `Nc1ncc(-c2ccc(O)c(Cl)c2)c(-c2ccccc2)n1`, the figures for the Ki in experiment [1] and in experiment [2] were 0.46 nM and 1.3 nM, respectively.
